Source: the RNAGym collection of RNA variant scans (doi:10.1126/science.aae0568)
Variants at the floor of the assay were thinned out.

B1: tRNA (parent)
chain: GUUCCGUUGGCGUAAUGGUAACGCGUCUCCCUCCUAAGGAGAAGACUGCGGGUUCGAGUCCCGUACGGAACG

Variants of: B1
Test: yeast fitness relative to wild type (ratio to wild type); higher = fitter; tRNA-Arg(CCU), competitive growth, 37 C, YPD
Method in brief: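 Changes in genotype frequencies gave Darwinian fitness relative to wild type. Frequencies were read by 100-nucleotide paired-end sequencing of gene amplicons before and after pooled Saccharomyces cerevisiae strains, carrying tRNA-Arg(CCU) gene variants at the native locus, were competed in YPD at 37°C for 24 hours in six replicates. A genotype was kept only with ≥ 100 starting reads, and estimates < 0.5 were set to 0.5.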

For C5A A14G C29G C55U A70U, which yeast fitness is on record?
The yeast fitness was at most 0.5.

Which yeast fitness does the source give for C5G C11G A42C C49U C62A here?
The yeast fitness was at most 0.5.

For C5G A15G U16A A20G U28A C30A C33A A36U U47C A69C, which yeast fitness is on record?
The yeast fitness was at most 0.5.

Which yeast fitness does the source give for C5A U8G C27U A45G U53C here?
Its yeast fitness is at most 0.5.

Which yeast fitness does the source give for C5A A57U G68U A70G here?
The yeast fitness was 0.541.

Which yeast fitness does the source give for C5A A20G C29A G51C G67C here?
Its yeast fitness is at most 0.5.

Which yeast fitness does the source give for C5A A40G C62U here?
Its yeast fitness is at most 0.5.

With C5A G48A as the variant, how does the yeast fitness read?
Its yeast fitness is 0.871.

For C5A A36U G39A A45G G63U, which yeast fitness is on record?
Its yeast fitness is at most 0.5.

Which yeast fitness does the source give for C5A G39A U47A C55U G67A A69G here?
The yeast fitness was at most 0.5.

With C5A A37U C66U as the variant, how does the yeast fitness read?
The yeast fitness was at most 0.5.

For C5A G18C A45C G68A A70G, which yeast fitness is on record?
Its yeast fitness is at most 0.5.

For C5G A65U C66G, which yeast fitness is on record?
Its yeast fitness is at most 0.5.

For C5A A45U C55U G56A U59A C66G, which yeast fitness is on record?
The yeast fitness was at most 0.5.

With C4U U53G as the variant, how does the yeast fitness read?
Its yeast fitness is 0.558.

For C5A A15C G39C, which yeast fitness is on record?
The yeast fitness was at most 0.5.

Which yeast fitness does the source give for C5A C24G A69U here?
The yeast fitness was 0.578.

For C5A C24G A69C, which yeast fitness is on record?
Its yeast fitness is at most 0.5.

With C5A G48C G67C as the variant, how does the yeast fitness read?
The yeast fitness was 0.591.

For C5G C22U C27U A36G, which yeast fitness is on record?
The yeast fitness was at most 0.5.

For C5G C27G C34G G63C C66U, which yeast fitness is on record?
Its yeast fitness is at most 0.5.

Which yeast fitness does the source give for C5A U7C C29U C66U here?
Its yeast fitness is at most 0.5.

Which yeast fitness does the source give for C5A A40G C49G here?
The yeast fitness was 0.569.

With C5A A21G G67C as the variant, how does the yeast fitness read?
The yeast fitness was 0.933.

Which yeast fitness does the source give for C5A A36G A42C A43U here?
The yeast fitness was at most 0.5.

Which yeast fitness does the source give for C5A A20U here?
Its yeast fitness is 0.781.

For C5A U16C U59G, which yeast fitness is on record?
Its yeast fitness is at most 0.5.

Which yeast fitness does the source give for C5G C11A A14G G25C C29G here?
The yeast fitness was 0.517.

For C5A C22A G50C G58A A69C, which yeast fitness is on record?
Its yeast fitness is 0.607.

Which yeast fitness does the source give for C5A A14G C31A C55A C61A G63A here?
The yeast fitness was 0.536.

Which yeast fitness does the source give for C5A C11A here?
Its yeast fitness is 0.592.

With C5G C11U A42G C49U as the variant, how does the yeast fitness read?
The yeast fitness was 0.548.

With C5A G18A G25A C31U U47C C61U as the variant, how does the yeast fitness read?
The yeast fitness was at most 0.5.

For C5A G12A C33U, which yeast fitness is on record?
The yeast fitness was at most 0.5.

Which yeast fitness does the source give for C5G A42C G51C A65G here?
Its yeast fitness is at most 0.5.

With C5G A14C G23C G38A G58C A70G as the variant, how does the yeast fitness read?
The yeast fitness was 0.545.

Which yeast fitness does the source give for C5A A21U here?
Its yeast fitness is 0.621.

With C5G C30G C31A G50A U54C U59A as the variant, how does the yeast fitness read?
The yeast fitness was 0.596.

With C5G C11A A14G G25C C29G A57U C66U as the variant, how does the yeast fitness read?
The yeast fitness was at most 0.5.

Which yeast fitness does the source give for C5A U16A A21G C27G C46U here?
Its yeast fitness is at most 0.5.

Which yeast fitness does the source give for C5A C24G U26A C29G U32A A65U here?
Its yeast fitness is at most 0.5.

Which yeast fitness does the source give for C5G A21G G51A here?
Its yeast fitness is 0.617.

Which yeast fitness does the source give for C5G C11U C29A here?
The yeast fitness was 0.53.

With C5A C27A as the variant, how does the yeast fitness read?
Its yeast fitness is 0.936.

With C5A A21C C24A G50C as the variant, how does the yeast fitness read?
The yeast fitness was at most 0.5.

With C5A C11G A21U C62U as the variant, how does the yeast fitness read?
The yeast fitness was at most 0.5.

For C5G C11U A45C, which yeast fitness is on record?
Its yeast fitness is at most 0.5.

Which yeast fitness does the source give for C5G A45C U54G here?
Its yeast fitness is 0.622.

Which yeast fitness does the source give for C5A U19A C62A here?
The yeast fitness was at most 0.5.

Which yeast fitness does the source give for C5A A40G C66U here?
Its yeast fitness is 0.549.

Which yeast fitness does the source give for C5G A20C U54A here?
Its yeast fitness is 0.616.

For C5G C24A, which yeast fitness is on record?
The yeast fitness was 0.96.

Which yeast fitness does the source give for C5G C24G here?
The yeast fitness was 0.604.

With C5G C27A A37C C55G as the variant, how does the yeast fitness read?
The yeast fitness was at most 0.5.

For C5A G41A C55A, which yeast fitness is on record?
The yeast fitness was at most 0.5.

With C5G A21G C24U G68A as the variant, how does the yeast fitness read?
Its yeast fitness is 0.71.

With C5A C46A as the variant, how does the yeast fitness read?
The yeast fitness was 0.97.

For C5A C27G A57C, which yeast fitness is on record?
The yeast fitness was at most 0.5.

For C5A U13C C29U G48C G52C A57C G58A, which yeast fitness is on record?
Its yeast fitness is at most 0.5.

For C5G C24G A40U, which yeast fitness is on record?
The yeast fitness was 0.57.

For C5A U28G A42U, which yeast fitness is on record?
The yeast fitness was at most 0.5.

With C5A U19A A65C as the variant, how does the yeast fitness read?
The yeast fitness was 0.538.

Which yeast fitness does the source give for C5A G17A A21C C33G A43U here?
The yeast fitness was at most 0.5.

Which yeast fitness does the source give for C5A A69U A70C here?
The yeast fitness was 0.768.

Which yeast fitness does the source give for C5G A57C here?
The yeast fitness was 0.716.

Which yeast fitness does the source give for C5A U8A U16G A20U A36G C60G here?
The yeast fitness was at most 0.5.

With C5G C11G C27G G67U as the variant, how does the yeast fitness read?
Its yeast fitness is at most 0.5.

For C5A C22U C49A C62U, which yeast fitness is on record?
The yeast fitness was at most 0.5.

Which yeast fitness does the source give for C5G A21C C61A here?
The yeast fitness was at most 0.5.

Which yeast fitness does the source give for C5A G10C C24G here?
Its yeast fitness is at most 0.5.

Which yeast fitness does the source give for C5A C24G C29G A40C A43U U47A C60A here?
The yeast fitness was at most 0.5.

With C5A U59A C60U as the variant, how does the yeast fitness read?
The yeast fitness was at most 0.5.

Which yeast fitness does the source give for C5A C30A A43U A57G here?
Its yeast fitness is at most 0.5.

For C5A C62G C66A, which yeast fitness is on record?
The yeast fitness was at most 0.5.

For C5A U16G A69C, which yeast fitness is on record?
The yeast fitness was 0.69.

With C5A G52C C66U as the variant, how does the yeast fitness read?
Its yeast fitness is at most 0.5.

For C5G C11U C31U, which yeast fitness is on record?
Its yeast fitness is 0.676.

For C5A C30U G68U, which yeast fitness is on record?
The yeast fitness was 0.567.

For C5G A20C C29G G38C, which yeast fitness is on record?
Its yeast fitness is 0.529.

With C5G A15G C24G U32A C34G U64C G68A A69U A70U as the variant, how does the yeast fitness read?
Its yeast fitness is at most 0.5.

Which yeast fitness does the source give for C5G A14G A15G C30U A45G U64A here?
Its yeast fitness is at most 0.5.

For C5A C29U A57G U59C, which yeast fitness is on record?
The yeast fitness was at most 0.5.

Which yeast fitness does the source give for C5G C11U A42U G68A here?
Its yeast fitness is at most 0.5.
